TLR4-MyD88 BLA – TLR4-MyD88 interaction inhibition in cells; actives 0.18% (n = 200,000); HeLa CL3-4 TLR4/MyD88 BLA complementation, FRET ratio; inhibition, % at 8.4 µM; AID 861; O00206+Q99836; in the data active = inhibition above about 25%;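 note: 0% = vehicle and 100% = reference inhibitor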
UPR XBP1 act – activators of adaptive arm of unfolded protein response (XBP1); activation, % at 20 µM; actives 0.33% (n = 330,000); CHO-XBP1 luciferase reporter, IRE1-XBP1 UPR activation, luminescence; percent of tunicamycin response, DMSO as zero;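 active = versus positive control, 20 µM dose yields 30% or more activation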;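 note: 100% = tunicamycin at 10 µg/mL and 0% = DMSO only wells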
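Material – CHO cell line with stable XBP1 luciferase reporter · Buffer or medium – F12 plus 10% FBS · Compound – single point, 20 µM final compound, 1% DMSO · Schedule – 16-18 h cell attachment at 37 °C, then 6 h compound exposure · Signal – Steady-Glo luminescence read · Benchmarks – high control tunicamycin 10 µg/mL final, low control DMSO vehicle only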
CHOP inh – blocks CHOP induction under ER stress; AID 2732; CHO-K1 CHOP-promoter luciferase, tunicamycin-induced, 15-18 h; actives 3.8% (n = 220,000); inhibition, % at 10 µM;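 active = compounds that reduced the stress-induced luciferase reporter signal by more than about 70% of percent inhibition, limit read from the data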;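 note: 0% = tunicamycin plus vehicle and 100% = wells without tunicamycin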
UPR CHOP act – apoptotic UPR (CHOP) activation | actives 0.34% (n = 330,000) | activation, % at 10 µM | AID 449763 | CHO-CHOP luciferase reporter, luminescence; percent of tunicamycin response over DMSO baseline;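 active = at 10 µM dose, activation of 40% or more, normalized to positive control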;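 note: 100% = tunicamycin at 10 µg/mL and 0% = DMSO alone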
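System: CHO CHOP reporter cells. Amount: 500 cells per well. Buffer or medium: F12 medium, 10% FBS. Compound dosing: one dose, 10 µM in 0.5% DMSO. Incubation: 6 h compound exposure at 37 °C after overnight seeding. Technique: Steady-Glo luciferase luminescence. Benchmarks: tunicamycin and DMSO controls.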
TLR9-MyD88 inh – TLR9-MyD88 interaction inhibition; inhibition, % at 4.98 µM; actives 0.21% (n = 340,000); CHO BLA complementation TLR9-MyD88, CCF4 FRET ratio; Q9NR96+Q99836;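 active = inhibition above the mean over all tested compounds plus 3 SD, cut at about 21% in these data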;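 note: 0% = DMSO only wells and 100% = clavulanate BLA inhibitor control wells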
NOD2 RIPK2 PPI – NOD2-RIPK2 protein interaction inhibition | O43353 | CHO BLA complementation NOD2-RIPK2, CCF4 ratio | inhibition, % at 4.98 µM | actives 0.38% (n = 360,000); in the data active = inhibition above about 21%;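 note: 0% = vehicle only and 100% = reference blocker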
CHOP inh conf – confirmation of CHOP induction inhibitors; shares compounds with CHOP inh; CHO-CHOP promoter luciferase reporter, tunicamycin-induced, luminescence; inhibition, % at 10 µM; actives 45% (n = 2,100);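 active = mean of three repeat readings of reporter signal inhibition above a set limit, cut at about 70% in these data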;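 note: 0% = tunicamycin plus vehicle and 100% = wells lacking tunicamycin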
Active calls of the source: *; nt = not tested or not shown. Many of the other results were omitted from the sample, so hits are more common in it than they were.

SMILES	TLR4-MyD88 BLA	UPR XBP1 act	CHOP inh	UPR CHOP act	TLR9-MyD88 inh	NOD2 RIPK2 PPI	CHOP inh conf
N#CC1=C(N)N(c2ncn[nH]2)C2=C(C(=O)CCC2)C1c1ccc(F)cc1 (configuration not stated)	-7	2	-3	0	3	0	nt
CC1(C(=O)NCc2ccc(Cl)cc2)CCN1C(=O)c1cccc(F)c1 (configuration not stated)	nt	nt	nt	nt	nt	-7	nt
O=C(Nc1ccc(Cl)cc1)N1CCC(c2nc(-c3ccc(F)cc3)no2)CC1	7	-1	104*	1	-6	-5	4
CC(=O)N1N=C(c2cccs2)CC1c1cc2cc(C)ccc2nc1Cl (configuration not stated)	nt	12	106*	-2	3	4	-55
O=C(CC1S/C(=N/N=C/c2cccs2)NC1=O)Nc1ccc(Cl)c(Cl)c1 (configuration not stated)	-13	0	104*	3	9	-6	57
Cc1cc2cc(C=C(C#N)C#N)c(Cl)nc2cc1C	9	-2	97*	10	9	-2	2
Nc1ccc(N=Nc2ccccc2O)c(N)c1	nt	4	nt	6	nt	-9	nt
Cc1cc(C)n(-c2nc(Nc3ccccc3C)nc(-n3nc(C)cc3C)n2)n1	-16	-3	99*	5	nt	nt	36
Cc1cc2c3c(c1)C(C)CC(C)(C)N3C(=O)C2=O (configuration not stated)	7	9	-19	0	-2	-2	nt
O=c1cc(-c2ccccc2Cl)oc2cccc(O)c12	-7	8	14	3	-7	-4	nt
Clc1ccccc1CN(Cc1ccccc1)c1ncnc2nc[nH]c12	8	-1	107*	0	13	9	39
Cn1ccc2c(N3c4ccccc4CCc4ccccc43)cc3c(c21)C1CCC3O1 (configuration not stated)	nt	nt	nt	nt	nt	-4	nt
COc1ccc(-c2n[nH]c(C)c2-c2cnn(-c3ccccc3)c2)c(O)c1C	-6	1	99*	2	-2	-2	3
CC(C)=CCc1c(O)cc2c(=O)c3ccc(O)cc3oc2c1O	nt	18	nt	6	3	-11	nt
CCC(=O)N1CCN(c2ccc(NC(=O)c3cc4ccccc4o3)cc2Cl)CC1	-9	-7	nt	-2	1	6	nt
COc1cc(C(=O)ON=C2C(C)=CC(=O)C=C2C)cc(OC)c1OC	-11	-3	110*	25	-1	-3	-112
CCOc1ccccc1-c1ccc2nccn2c1	nt	nt	nt	nt	nt	-1	nt
Cc1cc(C)n2c(Nc3ccc4c(c3)OCCO4)c(-c3ccccn3)nc2n1	nt	nt	nt	nt	nt	-5	nt
Clc1ccc(/C=N/Nc2nnc(Cl)c3ccccc23)cc1	13	6	49	5	-8	-3	nt
COCCC1CCCCN1C(=O)c1cc(COc2ccc(-n3cncn3)cc2)on1 (configuration not stated)	nt	-3	nt	8	1	1	nt
Cc1ccc(S(=O)(=O)N2C[C@H]3[C@H]4C(=O)N(c5ccccc5)C(=O)[C@H]4C[C@H](OC(=O)NCC4CCCCC4)[C@@]3(O)C2)cc1	nt	nt	nt	nt	1	-12	nt
CCc1nc2ccc(C(=O)NCCC(C)C)cn2c1N(CC)CCOC	nt	nt	nt	nt	nt	-7	nt
O=C(C1CC2C=CC1C2)N1CCN(c2ccccc2)CC1 (configuration not stated)	-3	0	17	1	-8	1	nt
COc1ccc(-n2c(-c3cc(-c4ccccc4)sc3N)n[nH]c2=S)cc1	nt	1	100*	1	4	2	8
CC(=O)Nc1cc2nn(-c3ccccc3)nc2cc1C	nt	-8	nt	-2	5	-2	nt
CCCCn1c(N2CCC(Cc3ccccc3)CC2)nc2c1c(=O)[nH]c(=O)n2C	0	1	97*	5	5	1	103*
O=C(NCc1ccccc1Cl)C1CCC(CNc2nc(=S)[nH]c3ccccc23)CC1 (configuration not stated)	5	4	98*	-2	-7	2	16
